FN deposit inh: fibronectin deposition inhibition | 350,000 compounds, 0.086% hits | AID 743247 | inhibition, % at 12.6 µM | AH1F fibroblasts, Alexa488-fibronectin deposition fluorescence, overnight;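 active = mean inhibition across replicates of 30% or more, regardless of how many single replicates reach that level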
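material = AH1F fibroblast monolayer depositing Alexa488-labelled fibronectin into matrix | amount = 10000 AH1F cells/well | buffer or medium = DMEM plus 2% serum, read in PBS | incubation = 1 h cell adhesion before compound, then overnight fibronectin incubation | detection = fluorescence at 485 nm excitation, 525 nm emission | evaluation = percent inhibition as loss of matrix-bound fibronectin fluorescence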
FGF22 binding: binders of recombinant human FGF22 by thermal shift; Q9HCT0; 340,000 compounds, 1.5% hits; activity (Tm shift, normalised), % at 9.99 µM; SYPRO orange fluorescence; percent of sucrose octasulfate shift, DMSO zero;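 active = mean Tm shift, scaled 0 neutral to 100 positive control, at about 1.3% or above, every replicate too, limit read from the data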
Target sequence (Q9HCT0 whole entry, looked up): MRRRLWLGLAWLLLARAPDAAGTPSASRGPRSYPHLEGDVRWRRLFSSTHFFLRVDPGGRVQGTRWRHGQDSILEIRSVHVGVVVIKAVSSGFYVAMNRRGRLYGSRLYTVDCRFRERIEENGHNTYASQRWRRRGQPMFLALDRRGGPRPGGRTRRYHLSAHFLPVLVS
E-selectin induc: induces E-selectin expression in human endothelial cells. 260,000 compounds, 0.37% hits. activation, % at 7.58 µM. P16581. HUVEC E-selectin immunofluorescence imaging; normalized: neutral wells 0, TNF-alpha wells 100;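 active = mean E-selectin-positive cell signal at least 10% of the positive control, reached in at least 60% of replicates, without over 20% cell loss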
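Test system: HUVEC; input: 3,000 HUVEC/well; measured by: immunofluorescence imaging; read-out: % PE-positive cells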
Statin myotox sup: suppression of simvastatin myotoxicity; rescue of ATP level, % at 7.49 µM; C2C12 myotubes + simvastatin, ATP luminescence, 48 h; scaled: DMSO 0, geranylgeraniol control 100; 330,000 compounds, 0.78% hits;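 active = mean ATP rescue above about 67%, or every replicate alone reaching that limit, limit read from the data, passing the limit was not always enough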;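 also: myotubes were challenged with 10 µM simvastatin during compound exposure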
SIRT5 block: blocks human SIRT5 desuccinylation of peptide | Purified SirT5, succinyl-peptide AMC, trypsin-coupled fluorescence | 330,000 compounds, 1.1% hits | AID 652115 | inhibition, % at 15 µM; in the data active = inhibition above about 15%
Target sequence (Q9NXA8 whole entry, looked up): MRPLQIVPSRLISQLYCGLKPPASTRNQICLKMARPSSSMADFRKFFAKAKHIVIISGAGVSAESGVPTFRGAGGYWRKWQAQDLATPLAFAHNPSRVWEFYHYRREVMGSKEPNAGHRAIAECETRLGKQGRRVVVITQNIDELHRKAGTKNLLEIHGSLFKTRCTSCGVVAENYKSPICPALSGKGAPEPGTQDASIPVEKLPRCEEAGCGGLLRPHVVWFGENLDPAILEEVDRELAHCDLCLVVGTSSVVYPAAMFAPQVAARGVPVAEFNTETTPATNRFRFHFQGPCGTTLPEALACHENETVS
Ecoli rRNA inh: inhibits bacterial ribosomal RNA function over humanized ribosomes | E. coli WT GFP vs humanized-ribosome RFP mutants, fluorescence, 24 h; stronger effect = lower value; DMSO median 0, no signal -100 | GFP signal change (wild-type ribosome), % (no concentration beside the values) | 350,000 compounds, 1.6% hits | AID 720706;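 active = significant combined selectivity score with lowered wild-type GFP, culture density cut under 30%, mutant RFP and density less affected; inactive = any of these conditions unmet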
Numbers stand for hits. Hits are enriched below; roughly 4% of the tested compounds scored in any of these assays.

How did CSCCC(NS(=O)(=O)c1ccccc1F)C(=O)NNC(=O)c1csc(N2CCOCC2)n1 (centres undefined) do in these assays?
FN deposit inh: inactive; FGF22 binding: inactive; E-selectin induc: inactive; Statin myotox sup: inactive; SIRT5 block: 16.9; Ecoli rRNA inh: inactive

What do the screens show for `COC(=O)COc1cc(C)cc2oc(=O)c(CC(=O)OC)c(C)c12`?
Statin myotox sup: 108.4

How did COc1ccc(C(=O)OCC(=O)N(Cc2ccccc2)Cc2ccccc2)c(O)c1 do in these assays?
FN deposit inh: inactive; FGF22 binding: 43.1; E-selectin induc: inactive; Statin myotox sup: inactive; Ecoli rRNA inh: inactive

How did Cc1nn(Cc2c(F)c(F)c(F)c(F)c2F)c(C)c1NC(=O)c1nn(C)cc1Br do in these assays?
FGF22 binding: inactive; E-selectin induc: inactive; Statin myotox sup: inactive; SIRT5 block: inactive; Ecoli rRNA inh: inactive

What do the screens show for `Fc1ccc(-n2cc(-c3ccccc3)c3c(N4CCOCC4)ncnc32)cc1`?
FN deposit inh: inactive; FGF22 binding: inactive; E-selectin induc: inactive; SIRT5 block: inactive; Ecoli rRNA inh: -24

What do the screens show for `CCOc1cc(N2CCOCC2)c(OCC)cc1NC(=O)c1ccc(S(=O)(=O)N2CC(C)OC(C)C2)cc1` (centres undefined)?
FN deposit inh: inactive; FGF22 binding: inactive; E-selectin induc: 131; Statin myotox sup: inactive; SIRT5 block: inactive; Ecoli rRNA inh: inactive

Results for O=C1NC(=O)C2(Br)Nc3ccc(Br)cc3C(=O)C2N1 (centres undefined) ?
FN deposit inh: inactive; FGF22 binding: 1.4; E-selectin induc: inactive; Statin myotox sup: inactive; SIRT5 block: inactive; Ecoli rRNA inh: inactive

Results for O=C(O)CCC(=O)NNC(=O)CCC1CCCCC1 ?
FN deposit inh: inactive; FGF22 binding: inactive; SIRT5 block: inactive; Ecoli rRNA inh: inactive

How did C=CCn1c(=S)sc2c(=O)[nH]cnc21 do in these assays?
FN deposit inh: inactive; FGF22 binding: inactive; E-selectin induc: inactive; SIRT5 block: inactive; Ecoli rRNA inh: -23.4

Results for Cc1ccc(CNc2nc(N)c([N+](=O)[O-])c(NCc3ccccc3)n2)cc1 ?
FN deposit inh: inactive; E-selectin induc: inactive

What do the screens show for `C[C@@H]1CCCCO[C@@H](CN(C)C(=O)Nc2ccc(F)cc2)[C@H](C)CN([C@@H](C)CO)C(=O)c2cc(NC(=O)C3CCCCC3)ccc2O1`?
FGF22 binding: inactive; E-selectin induc: inactive; SIRT5 block: inactive; Ecoli rRNA inh: inactive

How did Cc1cc(C)n(CC(=O)N2c3ccccc3Sc3ccccc32)n1 do in these assays?
FN deposit inh: inactive; Statin myotox sup: 119

How did COc1ccc(CN2CN(S(=O)(=O)c3cccs3)c3nc4ccccc4nc32)cc1 do in these assays?
FN deposit inh: inactive; FGF22 binding: inactive; E-selectin induc: inactive; SIRT5 block: inactive; Ecoli rRNA inh: -42

What do the screens show for `Cc1ccc(S(=O)(=O)NNC2=NCCCCC2)cc1`?
FN deposit inh: inactive; FGF22 binding: inactive; Statin myotox sup: 92.2; Ecoli rRNA inh: inactive

What do the screens show for `Cc1cc(C(=O)NN=Cc2c(C)[nH]c3ccccc23)c(C)o1`?
FN deposit inh: inactive; FGF22 binding: inactive; Statin myotox sup: inactive; SIRT5 block: inactive; Ecoli rRNA inh: inactive

Results for COc1ccc(Nc2ncnc3c2cnn3Cc2ccc(C)cc2)cc1 ?
FN deposit inh: inactive; Statin myotox sup: 67.7

What do the screens show for `O=C(c1cccs1)N1CCN=C1SCc1ccccc1F`?
FN deposit inh: inactive; FGF22 binding: 43.2; E-selectin induc: inactive; Statin myotox sup: inactive; SIRT5 block: inactive

Results for Cc1cc(=O)[nH]c(CN2CCOCC2)n1 ?
FGF22 binding: 43.1; Statin myotox sup: inactive; SIRT5 block: inactive; Ecoli rRNA inh: inactive

Results for O=c1cc(N/N=C/c2ccccc2)[nH]c(=O)[nH]1 ?
FN deposit inh: inactive; E-selectin induc: inactive; Statin myotox sup: inactive; SIRT5 block: inactive; Ecoli rRNA inh: inactive

How did Cc1oc(-c2ccc(Cl)cc2)[n+]([O-])c1C do in these assays?
FN deposit inh: inactive; Statin myotox sup: 76

What do the screens show for `COc1ccc(NC(=O)N[C@@H]2CC[C@H](CCn3cc(-c4ccc(F)cc4)nn3)O[C@@H]2CO)cc1`?
FN deposit inh: inactive; FGF22 binding: inactive; E-selectin induc: inactive; Statin myotox sup: inactive; SIRT5 block: inactive; Ecoli rRNA inh: inactive

What do the screens show for `O=C(O)c1ccc(-c2ccc(/C=c3/sc4nc5ccccc5n4c3=O)o2)cc1Cl`?
FN deposit inh: inactive; FGF22 binding: inactive; E-selectin induc: inactive; SIRT5 block: 23.9; Ecoli rRNA inh: inactive

How did CCCC(=O)Nc1ccc2c(c1)C(=O)N(C)[C@@H]1CC[C@@H](CC(=O)NCc3ccccc3)O[C@H]1CO2 do in these assays?
FN deposit inh: inactive; FGF22 binding: inactive; E-selectin induc: inactive; Statin myotox sup: inactive; SIRT5 block: inactive; Ecoli rRNA inh: inactive

How did C[C@@H]1CN([C@H](C)CO)C(=O)CCCn2cc(nn2)CO[C@@H]1CN(C)Cc1cccc(C(F)(F)F)c1 do in these assays?
FN deposit inh: inactive; E-selectin induc: inactive; Statin myotox sup: inactive; Ecoli rRNA inh: inactive

What do the screens show for `COc1ccc(CN2C[C@H](O)COC[C@@H]3O[C@@H](CC(=O)NCCN4CCCC4)CC[C@H]32)cc1`?
FN deposit inh: inactive; FGF22 binding: inactive; E-selectin induc: inactive; Statin myotox sup: inactive; Ecoli rRNA inh: inactive

Results for CN1[C@@H]2c3ccc(-c4ccccc4F)c(=O)n3C[C@@H]2[C@@H](CO)[C@@H]1C(=O)NCc1ccc(F)cc1 ?
FGF22 binding: inactive; E-selectin induc: inactive; Statin myotox sup: inactive; SIRT5 block: inactive; Ecoli rRNA inh: inactive

What do the screens show for `C[C@@H]1CN([C@H](C)CO)C(=O)c2cc(NC(=O)Nc3ccc(F)cc3)ccc2O[C@@H](C)CCCCO[C@@H]1CN(C)C(=O)C1CCCCC1`?
FGF22 binding: inactive; E-selectin induc: inactive; SIRT5 block: inactive; Ecoli rRNA inh: inactive

How did Cc1cc(Cl)c(S(=O)(=O)Nc2ccc3c(c2)OCO3)cc1OCC(N)=O do in these assays?
FN deposit inh: inactive; Statin myotox sup: 100.5

How did N#CC1=C(N)N2C(=C(C#N)C1c1ccc(Br)cc1)Nc1ccccc12 (centres undefined) do in these assays?
FN deposit inh: inactive; FGF22 binding: inactive; SIRT5 block: inactive; Ecoli rRNA inh: inactive

Results for C[C@@H]1CN([C@@H](C)CO)S(=O)(=O)c2ccc(C#Cc3ccncc3)cc2O[C@@H]1CN(C)CC1CC1 ?
FGF22 binding: inactive; E-selectin induc: inactive; Statin myotox sup: inactive; SIRT5 block: inactive; Ecoli rRNA inh: inactive

High-throughput results as filed in PubChem.
